Test results taken from ChEMBL document CHEMBL5230175, “The war on hTG2: warhead optimization in small molecule human tissue transglutaminase inhibitors” (RSC Med Chem, 2023).

Experiments:
[1] = Ratio of Kinact/Ki for inhibition of human tissue transglutaminase assessed as substrate hydrolysis to corrected second order rate constant (K2 corrected) for GSH reactivity in aqueous buffer assessed as GSH adduct formation; assay type: physicochemical
[2] = target: T1, Protein-glutamine gamma-glutamyltransferase E (Homo sapiens) (UniProt Q08188); experiment: Reversible inhibition of activated human TG3 using peptidic FRET-quenched probe A101 as substrate by fluorescence based assay relative to control; conditions: concentration not given here
T1 sequence (whole entry): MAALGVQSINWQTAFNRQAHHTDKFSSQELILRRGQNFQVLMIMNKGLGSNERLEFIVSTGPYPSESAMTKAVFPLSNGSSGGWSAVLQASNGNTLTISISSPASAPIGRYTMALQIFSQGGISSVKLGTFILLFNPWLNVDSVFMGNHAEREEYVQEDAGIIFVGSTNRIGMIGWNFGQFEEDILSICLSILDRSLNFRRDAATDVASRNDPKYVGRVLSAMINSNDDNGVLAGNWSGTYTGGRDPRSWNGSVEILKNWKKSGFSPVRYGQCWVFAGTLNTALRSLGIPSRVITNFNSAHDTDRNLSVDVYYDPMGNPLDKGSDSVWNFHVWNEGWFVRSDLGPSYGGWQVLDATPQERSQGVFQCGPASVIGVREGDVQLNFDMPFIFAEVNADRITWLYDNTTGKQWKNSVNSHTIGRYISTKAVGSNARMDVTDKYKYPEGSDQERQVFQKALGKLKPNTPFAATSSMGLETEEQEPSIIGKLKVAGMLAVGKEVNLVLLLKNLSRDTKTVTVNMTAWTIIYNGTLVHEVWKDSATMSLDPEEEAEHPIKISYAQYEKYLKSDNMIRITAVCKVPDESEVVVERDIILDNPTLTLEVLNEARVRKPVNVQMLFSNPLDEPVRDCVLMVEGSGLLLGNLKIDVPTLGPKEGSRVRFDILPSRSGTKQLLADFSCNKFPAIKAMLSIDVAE

[3] = target: T2, Protein-glutamine gamma-glutamyltransferase (Homo sapiens, UniProt P21980); experiment: Irreversible inhibition of human recombinant tissue transglutaminase expressed in Escherichia coli using Cbz-Glu-(gamma-p-nitrophenylester)Gly (AL5) as substrate assessed as substrate hydrolysis by measuring KI incubated for 20 mins by colorimetric analysis
T2 sequence (P21980 whole entry): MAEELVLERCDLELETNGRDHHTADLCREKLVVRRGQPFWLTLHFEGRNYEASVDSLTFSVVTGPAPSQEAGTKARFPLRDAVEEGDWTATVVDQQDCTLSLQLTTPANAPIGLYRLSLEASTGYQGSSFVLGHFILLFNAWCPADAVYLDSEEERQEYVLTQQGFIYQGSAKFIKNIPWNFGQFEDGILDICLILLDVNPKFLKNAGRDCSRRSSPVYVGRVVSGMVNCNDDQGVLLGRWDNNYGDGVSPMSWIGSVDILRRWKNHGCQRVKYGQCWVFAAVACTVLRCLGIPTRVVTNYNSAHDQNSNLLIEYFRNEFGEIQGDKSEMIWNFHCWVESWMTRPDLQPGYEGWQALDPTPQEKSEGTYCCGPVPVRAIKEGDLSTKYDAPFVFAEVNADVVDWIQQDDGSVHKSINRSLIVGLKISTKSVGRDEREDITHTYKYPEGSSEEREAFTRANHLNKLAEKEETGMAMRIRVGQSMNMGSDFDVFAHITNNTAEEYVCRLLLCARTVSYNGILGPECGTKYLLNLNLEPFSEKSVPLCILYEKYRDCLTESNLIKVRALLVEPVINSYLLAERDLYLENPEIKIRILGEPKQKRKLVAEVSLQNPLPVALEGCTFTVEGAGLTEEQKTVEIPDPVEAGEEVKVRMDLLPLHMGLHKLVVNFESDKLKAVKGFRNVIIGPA

[4] = target: T3, Protein-glutamine gamma-glutamyltransferase (Homo sapiens) (UniProt P21980); experiment: Inhibition of human recombinant tissue transglutaminase expressed in Escherichia coli using Cbz-Glu-(gamma-p-nitrophenylester)Gly (AL5) as substrate assessed as substrate hydrolysis by measuring Kinact incubated for 20 mins by colorimetric analysis
T3 sequence (whole entry): T2 sequence (P21980 whole entry)

[5] = target: T3, Protein-glutamine gamma-glutamyltransferase (Homo sapiens); experiment: Irreversible inhibition of human recombinant tissue transglutaminase expressed in Escherichia coli using Cbz-Glu-(gamma-p-nitrophenylester)Gly (AL5) as substrate assessed as substrate hydrolysis by measuring Kinact/Ki ratio by linear regression analysis
Summary of the method: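 For TG2/AL5 under Kitz–Wilson conditions (100 μM AL5, pH 6.9 MOPS, 25 °C, 405 nm), kinact/KI was taken from simple linear regression of kobs against corrected inhibitor concentration at the lowest inhibitor concentrations.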

[6] = target: T3, Protein-glutamine gamma-glutamyltransferase (Homo sapiens); experiment: Irreversible inhibition of human recombinant tissue transglutaminase expressed in Escherichia coli using Cbz-Glu-(gamma-p-nitrophenylester)Gly (AL5) as substrate assessed as substrate hydrolysis by measuring Kinact/Ki ratio incubated for 20 mins by colorimetric analysis
[7] = target: T4, Protein-glutamine gamma-glutamyltransferase 6 (Homo sapiens) (UniProt O95932); experiment: Irreversible inhibition of human TG6 using Cbz-Glu-(gamma-p-nitrophenylester)Gly (AL5) as substrate assessed as substrate hydrolysis by measuring observed binding constant incubated for 60 mins by colorimetric assay
T4 sequence (whole entry): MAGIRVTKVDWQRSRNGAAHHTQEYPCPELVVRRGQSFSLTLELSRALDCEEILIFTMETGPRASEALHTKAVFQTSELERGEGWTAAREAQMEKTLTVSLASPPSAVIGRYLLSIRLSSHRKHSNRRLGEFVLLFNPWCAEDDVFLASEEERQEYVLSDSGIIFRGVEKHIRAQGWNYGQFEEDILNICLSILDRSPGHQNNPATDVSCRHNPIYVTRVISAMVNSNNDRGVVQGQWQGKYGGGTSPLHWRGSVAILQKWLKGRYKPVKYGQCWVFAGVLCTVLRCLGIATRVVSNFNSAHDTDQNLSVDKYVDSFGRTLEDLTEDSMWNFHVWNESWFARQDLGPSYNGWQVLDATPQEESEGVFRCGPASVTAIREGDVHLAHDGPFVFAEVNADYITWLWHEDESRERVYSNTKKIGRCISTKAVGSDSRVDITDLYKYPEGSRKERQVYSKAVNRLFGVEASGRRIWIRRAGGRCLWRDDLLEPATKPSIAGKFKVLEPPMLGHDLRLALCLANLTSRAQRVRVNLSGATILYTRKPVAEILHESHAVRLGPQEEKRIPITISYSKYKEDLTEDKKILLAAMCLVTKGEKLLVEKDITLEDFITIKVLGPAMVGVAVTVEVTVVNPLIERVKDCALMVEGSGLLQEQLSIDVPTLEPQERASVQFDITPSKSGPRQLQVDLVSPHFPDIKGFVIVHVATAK

| Ratio [1] | inhibition [2] [%] | Ki [3] [nM] | Kinact [4] [min⁻¹] | Ratio [5] | Ratio [6] | K [7] [min⁻¹] | SMILES |
| --- | --- | --- | --- | --- | --- | --- | --- |
| 5.437 | 41.5 | 150 | 1.23 | 4540 10^3/M/min | 8050 10^3/M/min | – | O=C(CCl)NCC(=O)N1CCN(C(=O)C23CC4CC(CC(C4)C2)C3)CC1 |
| – | 59.1 | – | – | – | – | 0.02 | C=CC(=O)NCC(=O)N1CCN(C(=O)C23CC4CC(CC(C4)C2)C3)CC1 |
